Activity calls are given as the source filed them. No cut-off for these calls is given here.
Experiments:
[1] = target: T1, Sterol O-acyltransferase 1 (Homo sapiens, UniProt P35610); assay: Inhibition of macrophage ACAT (unknown origin)
T1 sequence (P35610 whole entry): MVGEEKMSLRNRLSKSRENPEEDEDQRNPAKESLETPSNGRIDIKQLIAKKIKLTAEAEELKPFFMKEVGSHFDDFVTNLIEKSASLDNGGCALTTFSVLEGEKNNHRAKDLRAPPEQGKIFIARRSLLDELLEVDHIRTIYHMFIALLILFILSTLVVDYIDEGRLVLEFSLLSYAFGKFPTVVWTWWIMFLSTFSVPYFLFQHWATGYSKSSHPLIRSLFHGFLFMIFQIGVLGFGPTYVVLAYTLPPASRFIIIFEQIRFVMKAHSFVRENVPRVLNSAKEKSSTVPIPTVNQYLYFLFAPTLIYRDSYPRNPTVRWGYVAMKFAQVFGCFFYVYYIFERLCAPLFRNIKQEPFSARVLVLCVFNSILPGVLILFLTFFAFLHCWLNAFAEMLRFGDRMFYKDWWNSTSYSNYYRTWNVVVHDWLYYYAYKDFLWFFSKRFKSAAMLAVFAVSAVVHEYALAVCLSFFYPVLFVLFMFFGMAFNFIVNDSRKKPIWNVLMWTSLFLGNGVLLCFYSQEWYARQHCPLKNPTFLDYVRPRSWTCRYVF

MDM [2] = assay: Antihyperlipidemic activity in human MDM assessed as inhibition of acetylated LDL-induced [3H]-cholesterol ester accumulation at 20 uM after 24 hrs by radioscanner analysis in presence of [3H]-oleate-conjugated BSA; type: functional
Procedure, shortened: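 Monocytes were isolated from healthy-volunteer blood on Ficoll, allowed to adhere for 1 h, then differentiated for 7 days into macrophages in DMEM with 10% pooled human serum. The macrophages were incubated for 24 h at 37 °C in 5% CO2 with 50 μg/mL AcLDL, 0.1 mM BSA-conjugated [3H]oleate and 20 μM sample. Cellular lipids were extracted, [3H]CE was separated by TLC, and it was quantified by radioscanner.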

[3] = target: T1, Sterol O-acyltransferase 1; assay: Inhibition of ACAT1 (unknown origin)
[4] = target: T2, Sterol O-acyltransferase 2 (Homo sapiens, UniProt O75908); assay: Inhibition of macrophage ACAT2 (unknown origin)
T2 sequence (O75908 whole entry): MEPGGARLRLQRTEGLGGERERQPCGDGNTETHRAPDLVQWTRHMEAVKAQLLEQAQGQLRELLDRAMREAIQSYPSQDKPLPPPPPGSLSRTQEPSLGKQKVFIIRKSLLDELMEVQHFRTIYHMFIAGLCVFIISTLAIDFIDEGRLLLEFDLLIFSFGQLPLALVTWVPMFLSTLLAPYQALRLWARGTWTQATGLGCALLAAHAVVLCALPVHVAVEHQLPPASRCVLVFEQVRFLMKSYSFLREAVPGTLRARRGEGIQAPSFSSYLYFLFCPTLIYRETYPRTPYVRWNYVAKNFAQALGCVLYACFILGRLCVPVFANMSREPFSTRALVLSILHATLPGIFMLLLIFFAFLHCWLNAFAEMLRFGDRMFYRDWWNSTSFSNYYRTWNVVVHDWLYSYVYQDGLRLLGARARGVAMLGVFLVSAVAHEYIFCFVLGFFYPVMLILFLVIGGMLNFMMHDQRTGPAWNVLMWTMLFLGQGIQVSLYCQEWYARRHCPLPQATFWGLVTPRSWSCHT

[5] = target: T1, Sterol O-acyltransferase 1
[6] = target: T2, Sterol O-acyltransferase 2; assay: Inhibition of ACAT2 in human MDM assessed as inhibition of acetylated LDL-induced cholesterol ester accumulation after 1 hr by HPLC analysis
[7] = Cytotoxicity against human MDM assessed as cell viability at 50 uM after 24 hrs by WST-8 assay
Procedure, shortened: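 HMDMs seeded at 1×10^4 per well, treated with compound; viability read by WST-8 assay.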

MDM [8] = assay: Effect on ACAT expression in human MDM at 5 to 30 uM after 24 hrs by immunoblot analysis; type: functional
Procedure, shortened: (§1)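 HMDMs exposed 24 h to graded compound concentrations, solubilised in 1% Triton X-100, boiled in SDS sample buffer, then N-glycosidase-treated at 37 °C for 24 h. 10 μg protein run on 10% SDS-PAGE and immunoblotted for human ACAT-1, SR-A (E5) or SR-BI, with β-actin reprobe; band density quantified.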

Mus musculus [9] = assay: Antiatherosclerotic activity in apoE-deficient C57BL/6 mouse assessed as decrease in plasma LDL cholesterol level at 30 mg/kg/day administered through feeding measured after 80 days relative to control; type: functional; set-up: scale not given: the % may be the effect or the level left
[10] = target: T3, Sterol O-acyltransferase 1 (Homo sapiens) (UniProt P35610); assay: (§2) Non-competitive inhibition of human microsomal ACAT1 overexpressed in CHO cells using [14C]oleoyl-CoA as substrate assessed as formation of cholesteryl [14C]-oleate […]
T3 sequence (whole entry): T1 sequence (P35610 whole entry)

[11] = target: T1, Sterol O-acyltransferase 1; assay: as §2
Mus musculus [12] = organism: Mus musculus; assay: (§3) Inhibition of microsomal ACAT in apoE-deficient mouse peritoneal macrophage using [14C]oleoyl-CoA as substrate assessed as formation of cholesteryl [14C]-oleate […] by TLC analysis
[13] = as §3
[14] = target: T3, Sterol O-acyltransferase 1 (Homo sapiens); assay: (§4) Non-competitive inhibition of microsomal ACAT in human MDM using [14C]oleoyl-CoA as substrate assessed as formation of cholesteryl [14C]-oleate […]
[15] = target: T1, Sterol O-acyltransferase 1; assay: as §4
[16] = Cytotoxicity against human MDM assessed as inhibition of acetylated LDL-induced [3H]-triglyceride synthesis at 50 uM after 24 hrs by radioscanner analysis in presence of [3H]-oleate-conjugated BSA
Procedure, shortened: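 HMDMs incubated 24 h with AcLDL 50 μg/mL and 0.1 mM [3H]oleate–BSA with or without compound; extracted lipids assayed for TG-[3H]oleate radioactivity.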

[17] = Cytotoxicity against human MDM assessed as change in cell morphology at 50 uM
MDM [18] = assay: Effect on scavenger receptor-A expression in human MDM at 5 to 30 uM after 24 hrs by immunoblot analysis; type: functional; procedure, shortened: as §1
MDM [19] = assay: Effect on scavenger receptor-B1 expression in human MDM at 5 to 30 uM after 24 hrs by immunoblot analysis; type: functional; procedure, shortened: as §1
CHO [20] = assay: Antihyperlipidemic activity in CHO cells overexpressing human ACAT2 assessed as inhibition of [3H]-cholesterol ester accumulation after 24 hrs by radioscanner analysis in presence of [3H]-oleate-conjugated BSA; type: functional, cell-based; conditions: Cricetulus griseus
Procedure, shortened: (§5)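 CHO cells stably overexpressing human ACAT-1 or ACAT-2, grown in F-12 HAM with 10% FCS and G418 800 μg/mL. Incubated 24 h in medium with 10% FCS, 0.1 mM [3H]oleate–BSA and graded compound concentrations; no AcLDL. Lipids extracted, [3H]CE separated by TLC and counted by radioscanner.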

MDM [21] = assay: (§6) Antihyperlipidemic activity in human MDM assessed as inhibition of acetylated LDL-induced [3H]-cholesterol ester accumulation after 24 hrs by radioscanner analysis in presence of [3H]-oleate-conjugated BSA; type: functional
Procedure, shortened: (§7)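 Human monocytes from healthy volunteer blood by Ficoll, adhered 1 h, differentiated 7 days in DMEM with 10% pooled human serum. Monolayers incubated 24 h with AcLDL 50 μg/mL plus 0.1 mM [3H]oleate–BSA with or without compound; lipids extracted, [3H]cholesteryl oleate separated by TLC and counted by radioscanner.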

[22] = as §6; type: functional; procedure, shortened: as §7
[23] = system: Peritoneal macrophage cell; assay: (§8) Antihyperlipidemic activity in apoE-deficient mouse peritoneal macrophages assessed as inhibition of acetylated LDL-induced [3H]-cholesterol ester accumulation after 24 hrs by radioscanner analysis in presence of [3H]-oleate-conjugated BSA; type: functional, cell-based
Procedure, shortened: (§9)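 Peritoneal macrophages from apoE-deficient mice, cultured in DMEM with 10% pooled human serum, 37 °C, 5% CO2. [3H]CE accumulation after AcLDL loading was measured by the [3H]oleate/TLC method.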

[24] = as §8; type: functional, cell-based; conditions: Peritoneal macrophage cell; procedure, shortened: as §9
Mus musculus [25] = assay: Antiatherosclerotic activity in apoE-deficient C57BL/6 mouse assessed as decrease in plasma free cholesterol level at 30 mg/kg/day administered through feeding measured after 80 days relative to control; type: functional; set-up: scale not given: the % may be the effect or the level left
MDM [26] = assay: Inhibition of endocytic [125I]-acetylated LDL uptake in human MDM at 50 uM after 5 hrs; type: functional
Procedure, shortened: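 Day-7 HMDMs in DMEM with 3% BSA, incubated 5 h at 37 °C with 125I-AcLDL (50 μg/mL, 600 cpm/ng) plus compound. Degradation was measured as TCA-soluble, AgNO3-cleared medium radioactivity. Cell-associated counts came from 0.1 M NaOH lysates after ice-cold PBS/1% BSA washes and were normalised to protein.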

Mus musculus [27] = assay: Antiatherosclerotic activity in apoE-deficient C57BL/6 mouse assessed as decrease in plasma triglyceride level at 30 mg/kg/day administered through feeding measured after 80 days relative to control; type: functional; set-up: scale not given: the % may be the effect or the level left
Mus musculus [28] = assay: Antiatherosclerotic activity in apoE-deficient C57BL/6 mouse assessed as decrease in total plasma cholesterol level at 30 mg/kg/day administered through feeding measured after 80 days relative to control; type: functional; set-up: scale not given: the % may be the effect or the level left
Mus musculus [29] = assay: Antiatherosclerotic activity in apoE-deficient C57BL/6 mouse assessed as decrease in atherosclerotic lesion size in aortic sinus at 30 mg/kg/day administered through feeding measured after 80 days by oil red O/hematoxylin staining assay relative to control; type: functional; set-up: scale not given: the % may be the effect or the level left
CHO [30] = assay: Antihyperlipidemic activity in CHO cells overexpressing human ACAT1 assessed as inhibition of [3H]-cholesterol ester accumulation after 24 hrs by radioscanner analysis in presence of [3H]-oleate-conjugated BSA; type: functional, cell-based; conditions: Cricetulus griseus; procedure, shortened: as §5
[31] = target: T4, Sterol O-acyltransferase 2 (Homo sapiens) (UniProt O75908); assay: (§10) Non-competitive inhibition of human microsomal ACAT2 overexpressed in CHO cells using [14C]oleoyl-CoA as substrate assessed as formation of cholesteryl [14C]-oleate […]
T4 sequence (whole entry): T2 sequence (O75908 whole entry)

[32] = target: T2, Sterol O-acyltransferase 2; assay: as §10
[33] = Inhibition of microsomal ACAT in cholesterol-fed JW rabbit intestine using [14C]oleoyl-CoA as substrate incubated for 5 mins prior to substrate addition measured after 5 to 10 mins by liquid scintillation counting analysis; type: microsomes, Oryctolagus cuniculus

CCCCCCCCCN(CC(C)(C)C)C(=O)N[C@H]1CCCC[C@@H]1OC(=O)CCNC(=O)[C@@H]1OC(C)(C)OCC1(C)C
IC50 [1]: 0.032 µM

Oc1cccc2c1[nH]c1c(C3=C[C@@]4(O)CC/C=C\CCCCN5CC[C@@H]3[C@]3(CC6/C=C\CCCCN6[C@H]34)C5)nccc12 (some centres undefined)
inhibition (MDM [2]): Active

O[C@H]1/C=C/C[C@]2(O)C=C(c3nccc4c3[nH]c3ccccc34)[C@@H]3CCN(CCCC1)C[C@@]31C[C@@H]3/C=C\CCCCN3[C@H]12
inhibition (MDM [2]): Active

CCCCCCCCN1CCc2c(C)c(CC(=O)O)c(C)c(NC(=O)C(C)(C)C)c21 [PACTIMIBE]
IC50 [3]: 4.9 µM | IC50 [4]: 3 µM

Oc1ccc2[nH]c3c(C4=C[C@@]5(O)CC/C=C\CCCCN6CCC4[C@]4(C[C@@H]7/C=C\CCCCN7[C@H]45)C6)nccc3c2c1 (some centres undefined)
inhibition (MDM [2]): Active

O=CC1=C[C@@]2(O)CC/C=C\CCCCN3CC[C@@H]1[C@]1(C[C@@H]4/C=C\CCCCN4[C@H]12)C3
inhibition (MDM [2]): Active

CC(C)c1cc(C(C)C)c(CC(=O)NS(=O)(=O)Oc2c(C(C)C)cccc2C(C)C)c(C(C)C)c1 [AVASIMIBE]
IC50 [5]: 23.5 µM | IC50 [6]: 9.2 µM

O=C1CCCN2[C@@H]3[C@@]45CN6CCCC/C=C\CC[C@@]3(C=C(c3nccc7c3[nH]c3ccccc37)[C@@H]4CC6)O[C@]2(CC1)C5
inhibition (MDM [2]): Active

O[C@]12C=C(c3nccc4c3[nH]c3ccccc34)[C@@H]3CCN(CCCC/C=C\CC1)C[C@@]31C[C@@H]3/C=C\CCCCN3[C@H]12 [MANZAMINE A]
Activity [7]: Toxic | Activity (MDM [8]): inactive | Activity (Mus musculus [9]): 40% | inhibition [10]: Dose-dependent effect | IC50 [11]: 6.2 µM | inhibition (Mus musculus [12]): Dose-dependent effect | IC50 [13]: 5.8 µM | inhibition [14]: Dose-dependent effect | IC50 [15]: 6.4 µM | Activity [16]: Toxic | Activity [17]: Toxic | Activity (MDM [18]): inactive | Activity (MDM [19]): inactive | inhibition (CHO [20]): Dose-dependent effect | inhibition (MDM [21]): Dose-dependent effect | IC50 [22]: 4.1 µM | inhibition [23]: Dose-dependent effect | IC50 [24]: 6.2 µM | Activity (Mus musculus [25]): 20% | inhibition (MDM [2]): Active | inhibition (MDM [26]): Active | Activity (Mus musculus [27]): 50% | Activity (Mus musculus [28]): 40% | Activity (Mus musculus [29]): 45% | inhibition (CHO [30]): Dose-dependent effect | inhibition [31]: Dose-dependent effect | IC50 [32]: 4.8 µM

c1ccc2c(c1)[nH]c1cnccc12
inhibition (MDM [2]): Active

CN(C)c1ccc(NC(=O)N(C[C@H]2CC[C@H](CN(C(=O)Nc3ccc(N(C)C)cc3)C3CCCCC3)CC2)C2CCCCC2)cc1
IC50 [33]: 0.0076 µM

Reference: ChEMBL document CHEMBL2396550, “Manzamine A, a marine-derived alkaloid, inhibits accumulation of cholesterol ester in macrophages and suppresses hyperlipidemia and atherosclerosis in vivo” (Bioorg Med Chem, 2013)
